Assay outcomes (PubChem BioAssay)
Vif inh – blocks HIV Vif function. HEK293T cells, Vif self-association by quenched fluorescence, imaging, 24 h. AID 602346. inhibition, % at 7.49 µM. 340,000 compounds, 0.35% hits; in the data active = inhibition above about 50%, passing the limit was not always enough; inconclusive = no clear call, values can overlap the other calls; inactive = below about 31%
NR2E3 ag-1 – NR2E3 (human) agonism; Q9Y5X4; GST-NR2E3/biotin-RetCOR TR-FRET, 1536-well; inhibition of corepressor binding, % at 4.78 µM; 320,000 compounds, 0.12% hits; AID 2300;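 active = percent inhibition above the cutoff of mean plus 3 SD of all tested compounds, set per screening campaign, cut at about 20% in these data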
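Format: 1536-well format; test system: GST-NR2E3 and biotin-RetCOR proteins; read-out basis: percent inhibition of TR-FRET ratio; timing: 5 h incubation at 4 °C; detection: time-resolved FRET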
HCV core dimer – blocks dimerization of HCV core protein; TR-FRET GST/Flag-core106 dimerization, 1536-well; inhibition, % at 5 µM; 300,000 compounds, 0.33% hits;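 active = inhibition above the mean of all tested compounds plus 3 SD, set per screening campaign, cut at about 45% in these data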
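Assay system – GST-tagged and Flag-tagged HCV core protein residues 1-106 · Quantity – core106 proteins, GST 13.5 nM and Flag 17 nM · Benchmarks – unlabelled core106 and no-GST-core106 wells · Read-out basis – percent inhibition of core106 dimerization signal · Detection – time-resolved FRET, ex 340 nm, em 617 and 671 nm · Schedule – 4 h at 22.5 °C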
MT1-MMP act inh – MT1-MMP (human) activation inhibition; P50281; HT1080 RFP-PRO-GFP cells, GFP/RFP ratio fluorescence, overnight; percent of plate control window, DMSO zero; GFP/RFP ratio change, % at 20 µM; 360,000 compounds, 0.061% hits;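 active = GFP/RFP ratio change of at least 30% with cell ATP level not reduced by more than half and red fluorescence within 50% of control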
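system = RFP-PRO-GFP reporter HT1080 cells | dosing = 20 µM single dose, 1% DMSO | timing = overnight cell settling, then overnight compound exposure, 37 °C, 5% CO2 | read-out basis = GFP/RFP fluorescence ratio | controls = DMSO and RFP-L50D-GFP cell wells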
NR2E3 ag-2 – agonists of human NR2E3 nuclear receptor; AID 602229; 360,000 compounds, 0.35% hits; inhibition of corepressor binding, % at 3.98 µM; CHO-S Gal4-NCOR/VP16-NR2E3 two-hybrid, luciferase;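 active = inhibition above the mean of all tested compounds plus 3 SD, cut at about 70% in these data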;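 note: higher means lower luciferase signal from less NR2E3 corepressor binding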
DAGLB inhibitor – diacylglycerol lipase beta (human) inhibition; Q8NCG7; HEK293T DAGLB membrane lysate, EnzChek fluorogenic substrate; 340,000 compounds, 0.059% hits; inhibition, % at 5.17 µM; in the data active = inhibition above about 34%
Target sequence (Q8NCG7 whole entry, looked up): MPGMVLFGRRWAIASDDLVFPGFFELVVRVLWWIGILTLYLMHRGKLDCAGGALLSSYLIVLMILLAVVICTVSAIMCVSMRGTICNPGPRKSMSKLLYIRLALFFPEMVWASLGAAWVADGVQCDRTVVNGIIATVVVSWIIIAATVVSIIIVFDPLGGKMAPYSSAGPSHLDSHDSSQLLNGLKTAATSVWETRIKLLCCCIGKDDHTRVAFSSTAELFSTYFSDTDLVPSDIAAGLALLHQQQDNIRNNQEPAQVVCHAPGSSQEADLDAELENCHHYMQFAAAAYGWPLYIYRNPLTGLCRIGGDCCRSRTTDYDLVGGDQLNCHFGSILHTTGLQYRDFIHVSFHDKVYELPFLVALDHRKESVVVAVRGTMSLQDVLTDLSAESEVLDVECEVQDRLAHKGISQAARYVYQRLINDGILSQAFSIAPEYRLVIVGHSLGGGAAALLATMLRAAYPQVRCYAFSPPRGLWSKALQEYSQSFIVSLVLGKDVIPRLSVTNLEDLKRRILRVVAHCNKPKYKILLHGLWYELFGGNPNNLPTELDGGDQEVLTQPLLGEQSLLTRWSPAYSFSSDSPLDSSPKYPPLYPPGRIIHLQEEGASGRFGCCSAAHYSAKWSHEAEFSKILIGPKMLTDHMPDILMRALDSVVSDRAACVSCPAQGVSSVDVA
Of the large screens only hits and unclear results are named; the others gave an inactive call; ! = not confirmed by another sample. Most compounds without a hit are left out; they make up all but 1.1% or so of the library.

CCC(=O)N1CCN(c2ccc(NC(=O)c3ccc([N+](=O)[O-])o3)cc2)CC1	Vif inh 72.9 (no result: NR2E3 ag-1, HCV core dimer)
NC(=S)NNc1ccnc2cc(Cl)ccc12	none
Cc1c(Cl)cccc1NC(=O)CSc1nc(=O)n(CCCN2CCOCC2)c2c1CCCC2	none (no result: NR2E3 ag-1, HCV core dimer)
Cc1cccc(N2CCN(C(=O)c3ccc4c(c3)NC(=O)C(CSCc3cccc(F)c3)N4)CC2C)c1 (stereo unspecified)	Vif inh 61
C#CCOCCOCCOCCNc1nc(N2CCN(C(=O)CCCCCCCCCCNC(=O)Cn3cc(CCCCCN)nn3)CC2)nc(N2CCN(C(=O)CCCCCCCCCCNC(=O)[C@H](CO)n3cc(CCCCCN)nn3)CC2)n1	Vif inh 53.5
CCOC(=O)c1oc2ccc(S(=O)(=O)Nc3ccc4c(c3)n(C)c(=O)n4C)cc2c1C	NR2E3 ag-2 77
CC(=O)NC1=NN(C(C)=O)C(C)(c2ccco2)S1 (stereo unspecified)	Vif inh 51
CC(C)c1ccc(-c2c(C#N)c(N)nc(SCC(=O)N3CCCCC3)c2C#N)cc1	HCV core dimer 46.6
CCOc1ccc(NC(=O)CSc2ccc(-c3cccnc3)nn2)cc1	none
C#CCOCCOCCOCCNc1nc(N2CCN(C(=O)CCCCCCCCCCNC(=O)[C@H](CCCCN)n3cc(CCO)nn3)CC2)nc(N2CCN(C(=O)CCCCCCCCCCNC(=O)[C@H](CCCN=C(N)N)n3cc(C[C@@H](C)CC)nn3)CC2)n1	Vif inh 72.3
O=[N+]([O-])c1ccc(/C=N/N=C/c2ccc([N+](=O)[O-])o2)o1	Vif inh 52.6 (no result: NR2E3 ag-1, HCV core dimer)
Cc1noc(C)c1COC(=O)CCCc1c[nH]c2ccccc12	HCV core dimer 71.5
CCCCCc1cc(=O)oc2c(C(CCN(CC)CC)c3ccc(N(C)C)cc3)c(OC)cc(OC)c12 (stereo unspecified)	none
Cc1ccc(C(=O)NCc2ccco2)cc1	none (no result: NR2E3 ag-1, HCV core dimer)
COc1ccc(S(=O)(=O)N2CCN(C(=O)CSC(=S)N3CCCC3)CC2)cc1	none (no result: HCV core dimer)
CN(C)c1nc(-c2ccccn2)nnc1-c1ccccc1	none
COC(=O)c1ccc(SC2CCCCC2)c([N+](=O)[O-])c1	Vif inh 125
CN(/C(=N\S(=O)(=O)c1ccccc1)C(F)(F)F)c1ccccc1	Vif inh 64
Cc1ccc2c(c1)CCCN2C(=O)CCc1nc2ccccc2c(=O)[nH]1	none (no result: HCV core dimer)
COC(=O)CCC(=O)OC1(C)C(=O)C=C2C=C(C3CC3)N(c3ccc(CO)cc3)C=C2C1=O (stereo unspecified)	HCV core dimer 69 (no result: Vif inh, MT1-MMP act inh, NR2E3 ag-2, DAGLB inhibitor)
CCOc1ccc(N2C(=O)CC(N3CCc4ccccc43)C2=O)cc1 (stereo unspecified)	Vif inh 81
C[C@@H]1CN([C@H](C)CO)C(=O)CCCn2nncc2CO[C@H]1CN(C)Cc1ccccc1C(F)(F)F	none (no result: NR2E3 ag-1, HCV core dimer)
O=C(Nc1ccc2c(c1)OCCO2)C(c1ccncc1)n1c(=O)c(-c2cc3ccccc3[nH]2)nc2ccccc21 (stereo unspecified)	none (no result: Vif inh, NR2E3 ag-1, HCV core dimer, NR2E3 ag-2, DAGLB inhibitor)
CCc1cccc2c1NC(=O)[C@]21[C@@H]2C(=O)N(Cc3ccccc3)C(=O)[C@@H]2[C@@H]2CCCN21	HCV core dimer 55
Cc1cc(/C=C2\C(=N)N3C(SCc4ccccc4)=NSC3=NC2=O)c(C)n1Cc1ccccc1	Vif inh 93
Cc1ccc(-c2nc3c(Cl)cc(C(F)(F)F)cn3c2Cc2cccc(F)c2)cc1	none (no result: Vif inh, NR2E3 ag-1, HCV core dimer, DAGLB inhibitor)
CC[C@H](C)/C=C(C)/C=C/C1=CC2=CC(=O)[C@]3(C)OC(=O)[C@@H](C(C)=O)[C@@H]3C2=CO1	HCV core dimer 56.4
Cc1ccc(S(=O)(=O)N2CCN(C(=O)COC(=O)COc3ccc(Cl)cc3)CC2)c(C)c1	none (no result: NR2E3 ag-1, HCV core dimer)
Cc1cccc2cc3c(nc12)SC(=NCC1CCCO1)N(Cc1ccco1)C3 (stereo unspecified)	HCV core dimer 78.6
CCOC(=O)c1sc(NC(=O)Cn2nnc3sc4c(c3c2=O)CCC(C(C)(C)C)C4)nc1C (stereo unspecified)	HCV core dimer 46.1
CCN(CC)CCOC(=O)c1ccc(N/C=C(/C#N)c2nc(-c3cc4ccccc4oc3=O)cs2)cc1	Vif inh 57.6 (no result: NR2E3 ag-1, HCV core dimer)
C(=C/c1nccc2c1[nH]c1ccccc12)/c1ccc2c(c1)OCO2	Vif inh 71.8 (no result: NR2E3 ag-1, HCV core dimer)
COCCn1c(SCC(=O)N2CCCCCC2)nnc1-c1ccco1	none
Cc1ccc(N(O)C(=O)NCCCCNC(=O)N(O)c2ccc(C)cc2)cc1	none
COc1cc(OC)cc(C(=O)N[C@H](C(=O)Nc2ccc3c(c2)OCO3)C(C)C)c1	Vif inh 90.8
Cc1cccc(C)c1OCc1cc(C(=O)N2CCN(C3CCCC3)CC2)no1	none
O=C1c2ccccc2C(=O)N1c1cccc(-c2csc(Nc3ccc4c(c3)OCO4)n2)c1	HCV core dimer 49 (no result: Vif inh, MT1-MMP act inh, NR2E3 ag-2, DAGLB inhibitor)
COC(=O)C1=C(C)N(Cc2ccco2)C(=O)/C1=C\c1ccc(N(C)C)cc1	Vif inh 71.0
Cc1csc2c(N3CCC(C(=O)O)CC3)ncnc12	none
NC(=S)N/N=C/c1ccc(-c2ccc([N+](=O)[O-])cc2)o1	HCV core dimer 49.9
COc1ccc(CC(=O)OCc2nnc(-c3ccccc3)o2)cc1	none
CCOC(=O)c1cc(-c2ccccc2)sc1NC(=S)Nc1cc(C)ccn1	Vif inh 169
Cc1ccc2ccccc2c1NC(=O)c1ccco1	none
NC(=O)c1c(NC(=O)c2ccc([N+](=O)[O-])o2)sc2c1CCCC2	none
CC(C)N1CCc2c(sc(NC(=O)c3cc4cc([N+](=O)[O-])ccc4s3)c2C(N)=O)C1	Vif inh 79.7 (no result: NR2E3 ag-1, HCV core dimer)
O=C1CC(N2CCc3ccccc32)C(=O)N1c1ccccc1 (stereo unspecified)	none
COc1ccc(/C=C/C(=O)NCC(=O)N/N=C/c2cc(Br)ccc2OCc2ccccc2)cc1	HCV core dimer 49.1
CC1(C)Oc2ccc(C(=O)N/N=C/c3ccc(O)cc3)cc2NC1=O	Vif inh 108.8
Oc1ccc(/C=N/Nc2nccnc2Cl)c(O)c1	Vif inh 81.0
COc1cccc(C(=O)NCC(=O)N2CCN(c3ccc(C(F)(F)F)cn3)CC2)c1	none (no result: NR2E3 ag-1, HCV core dimer)
Cc1ccc2c(C)c(C(=O)N3CCCC(C(N)=O)C3)oc2c1C (stereo unspecified)	none (no result: NR2E3 ag-1, HCV core dimer)
Cn1c(=O)c2c(nc3n2CC(O)CN3c2ccc(O)cc2)n(C)c1=O (stereo unspecified)	none
CC1CCCC2(C1)NC(=S)c1c(sc3c1CCCC3)N2 (stereo unspecified)	HCV core dimer 52.7
O=C1NC(=O)C(=C2CCOC2=O)N1	none (no result: NR2E3 ag-1, HCV core dimer)
Cc1cccc(NS(=O)(=O)c2ccc(C(=O)N3CC(C)OC(C)C3)cc2)c1C (stereo unspecified)	none
CC(=O)N1CCc2cc(S(=O)(=O)NCCC3=CCCCC3)ccc21	NR2E3 ag-2 81 (no result: Vif inh)
